Measurements taken from ChEMBL document CHEMBL3091291, “Synthesis and pharmacological characterization of benzenesulfonamides as dual species inhibitors of human and murine mPGES-1” (Bioorg Med Chem, 2013).
pIC50: −log10 of the molar value. Active and inactive are the calls of the source. The calls are words filed in the database; no cut-off is given here.

Assays:
[1] = target: T1, Prostaglandin E synthase (Homo sapiens) (UniProt O14684); test: Inhibition of mPGES-1 in human HeLa cells using PGH2 as substrate assessed as inhibition of IL-1beta/TNFalpha-stimulated PGE2 production at 5 uM preincubated for 30 mins followed by substrate addition measured after 1 min by LC-MS/MS analysis; type: cell-based
T1 sequence (whole entry): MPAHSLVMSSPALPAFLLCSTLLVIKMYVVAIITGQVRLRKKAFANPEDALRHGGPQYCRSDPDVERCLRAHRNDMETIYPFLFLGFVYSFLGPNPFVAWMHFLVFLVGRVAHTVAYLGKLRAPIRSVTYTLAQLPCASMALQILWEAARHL
Outline: (§1)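 Microsomal fraction from HeLa, NIH-3T3 or RAW 264.7 cells, obtained by sonication and ultracentrifugation, resuspended in 0.1 M KPi pH 7.4 with 2.5 mM reduced GSH. Protein at 0.15 mg/mL (HeLa, NIH) or 0.3 mg/mL (RAW) incubated with compound 30 min on ice. Reaction started with 20 µM PGH₂, stopped after 1 min with FeCl₂/citric acid. PGE₂ quantified by SPE and LC–MS/MS. IC50 from four-parameter logistic fit of increasing concentrations.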

[2] = target: Prostaglandin G/H synthase 1 (Homo sapiens) (UniProt P23219); test: Inhibition of COX1 in human whole blood assessed as reduction in TXB2 production by measuring remaining activity at 100 uM after 1 hr by LC-MS/MS analysis
[3] = target: Prostaglandin G/H synthase 1 (Homo sapiens) (UniProt P23219); test: Inhibition of COX1 in human whole blood assessed as reduction in PGD2 production by measuring remaining activity at 100 uM after 1 hr by LC-MS/MS analysis
[4] = target: T1, Prostaglandin E synthase (Homo sapiens); test: Inhibition of mPGES-1 in human HeLa cells using PGH2 as substrate assessed as inhibition of IL-1beta/TNFalpha-stimulated PGE2 production at 1 to 10 uM after 24 hrs by LC-MS/MS analysis; type: cell-based
Outline: (§2)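 HeLa cells (2 × 10⁴ per well) grown 24 h at 37 °C, then given fresh medium with 1 ng/mL IL-1b + 5 ng/mL TNFa (or PBS for unstimulated control) plus compound (1, 10 or 100 µM) or DMSO for 24 h at 37 °C. Supernatant mixed with H₃PO₄, EDTA and deuterated internal standards; PGE₂ measured by SPE and LC–MS/MS.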

[5] = target: T2, Prostaglandin G/H synthase 2 (Homo sapiens) (UniProt P35354); test: Inhibition of LPS-stimulated COX2 in human whole blood assessed as reduction in PGE2 production by measuring remaining activity at 100 uM preincubated for 15 mins followed by LPS addition measured after 24 hrs by LC-MS/MS analysis
T2 sequence (whole entry): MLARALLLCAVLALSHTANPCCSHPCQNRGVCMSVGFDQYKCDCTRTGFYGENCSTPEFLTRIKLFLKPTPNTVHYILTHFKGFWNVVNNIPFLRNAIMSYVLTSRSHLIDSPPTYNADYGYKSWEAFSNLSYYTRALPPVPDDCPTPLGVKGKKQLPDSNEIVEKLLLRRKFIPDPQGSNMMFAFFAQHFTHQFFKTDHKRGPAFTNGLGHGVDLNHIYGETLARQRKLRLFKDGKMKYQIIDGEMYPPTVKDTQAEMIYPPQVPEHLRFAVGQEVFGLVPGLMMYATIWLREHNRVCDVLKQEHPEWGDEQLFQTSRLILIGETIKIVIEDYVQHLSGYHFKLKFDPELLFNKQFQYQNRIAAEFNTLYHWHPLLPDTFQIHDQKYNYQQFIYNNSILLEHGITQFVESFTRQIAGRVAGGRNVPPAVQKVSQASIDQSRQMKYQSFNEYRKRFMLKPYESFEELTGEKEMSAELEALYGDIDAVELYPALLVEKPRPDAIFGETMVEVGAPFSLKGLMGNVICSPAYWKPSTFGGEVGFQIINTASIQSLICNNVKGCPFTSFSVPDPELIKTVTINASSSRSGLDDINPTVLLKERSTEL
Outline: (§3)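 Heparinized human whole blood (500 µL) mixed with compound in DMSO, with acetylsalicylic acid added to block COX-1, held 15 min at 37 °C, then stimulated with LPS in autologous plasma to induce COX-2/mPGES-1. After 24 h at 37 °C, samples chilled 5 min on ice; plasma collected, prostaglandins extracted and measured by LC–MS/MS. Remaining activity given relative to vehicle control.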

[6] = target: T1, Prostaglandin E synthase (Homo sapiens); test: Inhibition of mPGES-1 in human HeLa cells using PGH2 as substrate assessed as inhibition of IL-1beta/TNFalpha-stimulated PGE2 production at 100 uM after 24 hrs by LC-MS/MS analysis; type: cell-based; outline: as §2
[7] = target: T3, Polyunsaturated fatty acid 5-lipoxygenase (Homo sapiens) (UniProt P09917); test: Inhibition of calcium ionophore (A23187)-stimulated human 5-LO assessed as reduction of LTB4 production by measuring remaining activity at 100 uM preincubated for 15 mins followed by calcium ionophore (A23187) addition measured after 15 mins by LC-MS/MS analysis
T3 sequence (whole entry): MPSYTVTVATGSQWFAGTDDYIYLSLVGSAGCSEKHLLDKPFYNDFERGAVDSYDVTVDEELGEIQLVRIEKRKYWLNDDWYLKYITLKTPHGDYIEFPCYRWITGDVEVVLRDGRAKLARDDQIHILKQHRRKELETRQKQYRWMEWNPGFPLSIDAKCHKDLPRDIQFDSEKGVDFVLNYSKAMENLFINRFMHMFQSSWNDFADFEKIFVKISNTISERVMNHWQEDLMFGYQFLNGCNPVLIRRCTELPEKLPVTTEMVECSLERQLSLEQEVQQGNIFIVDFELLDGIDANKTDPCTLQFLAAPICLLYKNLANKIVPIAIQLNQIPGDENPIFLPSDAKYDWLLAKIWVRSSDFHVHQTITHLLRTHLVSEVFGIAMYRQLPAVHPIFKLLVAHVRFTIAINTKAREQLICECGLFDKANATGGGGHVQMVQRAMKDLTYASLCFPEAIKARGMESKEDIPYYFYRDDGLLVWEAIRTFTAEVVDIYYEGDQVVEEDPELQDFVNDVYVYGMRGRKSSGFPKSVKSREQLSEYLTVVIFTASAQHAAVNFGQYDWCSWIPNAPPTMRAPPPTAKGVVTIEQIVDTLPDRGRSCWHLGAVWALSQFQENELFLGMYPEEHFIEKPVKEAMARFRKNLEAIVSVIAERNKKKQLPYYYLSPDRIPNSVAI
Outline: (§4)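 Heparinized human whole blood (500 µL) preincubated with compound 15 min at 37 °C, then stimulated with 20 µM calcium ionophore A23187 in autologous plasma for 15 min at 37 °C. Plasma spiked with deuterated LTB₄ and HETE internal standards, extracted into ethyl acetate, analysed by LC–MS/MS. Inhibition scored when a level fell by 33% or more versus control.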

HeLa = test: Cytotoxicity against IL-1beta/TNFalpha-stimulated human HeLa cells assessed as cell viability up to 10 uM after 24 hrs by WST-1 assay; type: cell-based
Outline: (§5)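 HeLa cells seeded at 3 × 10³ per well in medium with 10% FCS, grown 24 h at 37 °C, then stimulated with IL-1b (1 ng/mL) + TNFa (5 ng/mL) and treated at the same time with compound (1, 10, 100 µM) or DMSO for 24 h. WST-1 reagent then added for 90–150 min; absorbance read at 450 nm against 620 nm reference.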

[8] = Cytotoxicity against IL-1beta/TNFalpha-stimulated human HeLa cells assessed as cell viability at 100 uM after 24 hrs by WST-1 assay; type: cell-based; settings: IL-1beta/TNFalpha-stimulated HeLa cells, read-out: Activity; outline: as §5
[9] = target: T3, Polyunsaturated fatty acid 5-lipoxygenase (Homo sapiens); test: Inhibition of calcium ionophore (A23187)-stimulated human 5-LO assessed as reduction of 5(S)-HETE production by measuring remaining activity at 100 uM preincubated for 15 mins followed by calcium ionophore (A23187) addition measured after 15 mins by LC-MS/MS analysis; outline: as §4
[10] = target: T2, Prostaglandin G/H synthase 2 (Homo sapiens); test: Inhibition of LPS-stimulated COX2 in human whole blood assessed as reduction in PGF2alpha production by measuring remaining activity at 100 uM preincubated for 15 mins followed by LPS addition measured after 24 hrs by LC-MS/MS analysis; outline: as §3
[11] = target: T4, Prostaglandin E synthase (Mus musculus) (UniProt Q9JM51); test: Inhibition of mPGES-1 in Swiss mouse NIH/3T3 cells using PGH2 as substrate assessed as inhibition of IL-1beta/TNFalpha-stimulated PGE2 production at 5 uM preincubated for 30 mins followed by substrate addition measured after 1 min by LC-MS/MS analysis; type: cell-based; outline: as §1
T4 sequence (whole entry): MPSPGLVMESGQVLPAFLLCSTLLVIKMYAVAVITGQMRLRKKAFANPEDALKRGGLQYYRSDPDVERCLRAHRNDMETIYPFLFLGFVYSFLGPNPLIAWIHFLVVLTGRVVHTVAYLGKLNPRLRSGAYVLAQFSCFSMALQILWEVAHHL

[12] = target: T4, Prostaglandin E synthase (Mus musculus); test: Inhibition of mPGES-1 in mouse RAW264.7 cells using PGH2 as substrate assessed as inhibition of LPS-stimulated PGE2 production at 5 uM preincubated for 30 mins followed by substrate addition measured after 1 min by LC-MS/MS analysis; type: cell-based; outline: as §1
Prostaglandin E synthase = target: T5, Prostaglandin E synthase (Homo sapiens, UniProt O14684); test: Inhibition of mPGES-1 in human HeLa cells using PGH2 as substrate assessed as inhibition of IL-1beta/TNFalpha-stimulated PGE2 production preincubated for 30 mins followed by substrate addition measured after 1 min by LC-MS/MS analysis; type: cell-based; outline: as §1
T5 sequence (O14684 whole entry): T1 sequence (whole entry)

Prostaglandin G/H synthase 1 (Homo sapiens), sequence (P23219 whole entry): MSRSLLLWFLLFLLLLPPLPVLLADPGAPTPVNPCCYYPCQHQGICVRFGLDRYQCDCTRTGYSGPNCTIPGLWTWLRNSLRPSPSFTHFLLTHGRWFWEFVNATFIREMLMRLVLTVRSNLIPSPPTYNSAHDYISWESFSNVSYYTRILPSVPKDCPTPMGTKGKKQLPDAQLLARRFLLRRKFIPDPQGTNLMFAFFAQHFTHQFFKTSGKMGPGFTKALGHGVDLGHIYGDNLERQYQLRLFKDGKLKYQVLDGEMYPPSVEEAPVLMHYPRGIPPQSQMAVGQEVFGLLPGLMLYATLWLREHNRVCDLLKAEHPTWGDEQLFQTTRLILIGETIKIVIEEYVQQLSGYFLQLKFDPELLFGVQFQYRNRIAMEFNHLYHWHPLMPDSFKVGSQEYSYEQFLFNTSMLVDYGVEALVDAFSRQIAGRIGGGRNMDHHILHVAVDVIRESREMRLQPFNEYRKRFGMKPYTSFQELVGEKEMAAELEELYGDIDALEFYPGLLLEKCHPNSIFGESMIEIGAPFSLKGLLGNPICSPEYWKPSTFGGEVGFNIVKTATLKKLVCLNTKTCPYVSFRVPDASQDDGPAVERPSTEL

| SMILES | inhibition [1] | further results |
| --- | --- | --- |
| CCN(Cc1ccccc1)S(=O)(=O)c1ccc(C(=O)O)cc1 | < 0% | – |
| CCCCN(Cc1ccccc1)S(=O)(=O)c1ccc(C(=O)O)cc1 | 19.1% | Activity [2]: 97.8%; Activity [3]: 73.4%; inhibition [4]: inactive; Activity [5]: 62.8%; inhibition [6]: Active; Activity [7]: 124%; Activity (HeLa): Non-toxic; viability at 24 h, 100 µM [8]: 50%; Activity [9]: 121%; Activity [10]: 117% |
| COc1ccc(CN(Cc2nc(C)cs2)S(=O)(=O)c2ccc(C(=O)O)cc2)cc1 | 2.9% | – |
| O=C(O)c1ccc(S(=O)(=O)N2CCN(c3ccccc3)CC2)cc1 | 58.7% | – |
| CCCCN(c1ccccc1)S(=O)(=O)c1ccc(C(=O)O)cc1 | < 0% | – |
| N#Cc1ccc(S(=O)(=O)N(Cc2ccccc2)Cc2ccc(Oc3ccccc3)cc2)cc1 | 1% | – |
| O=S(=O)(c1cccc(Cl)c1)N(Cc1ccccc1)Cc1ccccc1 | 6.2% | – |
| O=C(O)c1ccc(S(=O)(=O)N(Cc2ccc(Oc3ccccc3)cc2)CC2CCCCC2)cc1 | 79.2% | – |
| O=S(=O)(c1ccc(F)cc1)N(Cc1ccccc1)Cc1ccccc1 | < 0% | – |
| COc1ccc(CN(Cc2ccsc2)S(=O)(=O)c2ccc(C(=O)O)cc2)cc1 | 11.9% | – |
| Cc1ccc(-c2cc(C(F)(F)F)nn2-c2ccc(S(N)(=O)=O)cc2)cc1 [CELECOXIB] | – | inhibition [4]: inactive; inhibition [6]: Active; Activity (HeLa): Non-toxic; viability at 24 h, 100 µM [8]: 50% |
| COc1ccc(CN(Cc2cccc(C#N)c2)S(=O)(=O)c2ccc(C(=O)O)cc2)cc1 | 6% | – |
| O=C(O)c1cccc(S(=O)(=O)N(Cc2ccccc2)Cc2ccccc2)c1 | 35.8% | – |
| O=C(O)c1ccc(S(=O)(=O)N(CCc2ccccc2)Cc2ccccc2)cc1 | 57% | Activity [5]: 83.3%; Activity [10]: 117% |
| O=C(O)c1ccc(S(=O)(=O)N(Cc2ccccc2)Cc2ccccc2)cc1 | 51.4% | – |
| COc1ccc(CN(Cc2ccc(C#N)cc2)S(=O)(=O)c2ccc(C(=O)O)cc2)cc1 | < 0% | – |
| O=S(=O)(c1ccccc1Cl)N(Cc1ccccc1)Cc1ccccc1 | < 0% | – |
| O=C(O)c1ccc(S(=O)(=O)N(Cc2ccc(Cl)cc2)CC2CCCCC2)cc1 | 48.4% | – |
| O=C(O)c1ccc(S(=O)(=O)N(Cc2ccccc2)c2ccccc2)cc1 | 26.4% | – |
| O=C(O)c1ccc(S(=O)(=O)N(Cc2ccc(-c3ccccc3)cc2)CC2CCCCC2)cc1 | 76% | Activity [5]: 69.7%; inhibition [11]: 51.9%; Activity [7]: 75.7%; inhibition [12]: 44.4%; pIC50 (Prostaglandin E synthase): 6.10; Activity [9]: 75.9%; Activity [10]: 117% |
| CCN(c1ccccc1)S(=O)(=O)c1ccc(C(=O)O)cc1 | < 0% | – |
| O=C(O)c1ccc(S(=O)(=O)N(CCCc2ccccc2)Cc2ccccc2)cc1 | 73% | Activity [5]: 68%; Activity [10]: 129% |
| O=C(O)c1ccc(CN(Cc2ccccc2)Cc2ccccc2)cc1 | 17.4% | – |
| O=S(=O)(c1ccc(C(F)(F)F)cc1)N(Cc1ccccc1)Cc1ccccc1 | 11.9% | – |
| COc1ccc(CN(Cc2ccoc2)S(=O)(=O)c2ccc(C(=O)O)cc2)cc1 | 14.2% | – |
| N#Cc1ccc(S(=O)(=O)N(Cc2ccccc2)Cc2ccccc2)cc1 | 34.1% | – |
| O=S(=O)(c1ccc(Cl)cc1)N(Cc1ccccc1)Cc1ccccc1 | < 0% | – |
